“And” between values parts separate entries of the source, which are not always exact repeats. Equal values may be shown once.
How the values were obtained:
[1] = target: T1, Alpha-1B adrenergic receptor (Homo sapiens, UniProt P35368); assay: In vitro binding affinity against Alpha-1B adrenergic receptor of cloned human receptor.
T1 sequence (P35368 whole entry): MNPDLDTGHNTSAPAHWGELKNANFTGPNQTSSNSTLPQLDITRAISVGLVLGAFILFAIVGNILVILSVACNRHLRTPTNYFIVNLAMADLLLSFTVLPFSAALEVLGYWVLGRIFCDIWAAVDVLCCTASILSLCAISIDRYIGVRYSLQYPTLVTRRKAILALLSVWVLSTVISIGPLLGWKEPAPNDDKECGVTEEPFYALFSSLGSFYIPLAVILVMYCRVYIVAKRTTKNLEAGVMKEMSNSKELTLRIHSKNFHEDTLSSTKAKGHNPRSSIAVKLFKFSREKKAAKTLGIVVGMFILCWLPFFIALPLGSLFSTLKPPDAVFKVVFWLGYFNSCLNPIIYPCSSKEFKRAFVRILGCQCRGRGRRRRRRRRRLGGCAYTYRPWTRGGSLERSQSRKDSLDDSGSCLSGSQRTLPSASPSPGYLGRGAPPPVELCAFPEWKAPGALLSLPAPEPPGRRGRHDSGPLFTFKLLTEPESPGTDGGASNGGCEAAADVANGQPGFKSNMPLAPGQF

[2] = target: T2, Alpha-1A adrenergic receptor (Homo sapiens, UniProt P35348); assay: In vitro binding affinity against Alpha-1A adrenergic receptor of cloned human receptor.
T2 sequence (P35348 whole entry): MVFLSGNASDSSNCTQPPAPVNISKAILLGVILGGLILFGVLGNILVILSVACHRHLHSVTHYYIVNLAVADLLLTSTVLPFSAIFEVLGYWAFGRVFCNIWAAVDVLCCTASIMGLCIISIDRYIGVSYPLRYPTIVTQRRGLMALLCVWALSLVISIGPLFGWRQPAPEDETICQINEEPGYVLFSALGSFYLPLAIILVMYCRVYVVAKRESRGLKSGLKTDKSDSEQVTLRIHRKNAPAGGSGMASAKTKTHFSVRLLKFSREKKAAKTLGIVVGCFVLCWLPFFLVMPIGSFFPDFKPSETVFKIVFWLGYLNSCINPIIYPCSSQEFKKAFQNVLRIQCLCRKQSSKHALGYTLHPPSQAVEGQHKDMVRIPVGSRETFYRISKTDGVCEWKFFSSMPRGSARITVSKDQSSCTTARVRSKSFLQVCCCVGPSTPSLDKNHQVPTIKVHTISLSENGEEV

[3] = target: T3, Alpha-1D adrenergic receptor (Homo sapiens, UniProt P25100); assay: In vitro binding affinity against Alpha-1D adrenergic receptor of cloned human receptor.
T3 sequence (P25100 whole entry): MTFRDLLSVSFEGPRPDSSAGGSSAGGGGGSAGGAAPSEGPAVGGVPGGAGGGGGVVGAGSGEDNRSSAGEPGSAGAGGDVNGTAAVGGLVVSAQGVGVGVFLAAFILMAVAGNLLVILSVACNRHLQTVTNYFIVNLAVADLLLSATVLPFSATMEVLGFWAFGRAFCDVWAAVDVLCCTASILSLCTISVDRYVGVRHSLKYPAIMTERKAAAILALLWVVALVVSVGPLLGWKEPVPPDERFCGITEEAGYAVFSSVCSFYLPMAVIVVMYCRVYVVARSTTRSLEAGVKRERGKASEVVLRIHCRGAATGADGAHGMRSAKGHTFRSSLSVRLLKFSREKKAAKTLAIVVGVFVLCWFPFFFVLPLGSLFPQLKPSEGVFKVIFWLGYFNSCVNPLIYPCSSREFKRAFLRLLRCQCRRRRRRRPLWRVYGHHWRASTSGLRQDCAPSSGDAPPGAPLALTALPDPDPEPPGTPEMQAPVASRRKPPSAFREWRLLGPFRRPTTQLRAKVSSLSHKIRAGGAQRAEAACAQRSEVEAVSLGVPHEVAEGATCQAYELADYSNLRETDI

Rattus norvegicus = species on record: Rattus norvegicus; assay: Antagonism against phenylephrine induced contractions in isolated prostate tissue of rat; type: functional, Prostate gland
Outline: (§1)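 Isolated prostate strips (rat or dog) contracted with phenylephrine as agonist. Antagonist potency is expressed as Kb, derived from the shift in the agonist response by a previously published method.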

Homo sapiens = species on record: Homo sapiens; assay: Antagonism against phenylephrine induced contractions in isolated prostate tissue of human; type: functional; conditions: Prostate gland
Canis familiaris = species on record: Canis familiaris; assay: Antagonism against phenylephrine induced contractions in isolated prostate tissue of dog; type: functional, Canis lupus familiaris, Prostate gland
Outline: as §1

[4] = target: T4, Alpha-1A adrenergic receptor (Rattus norvegicus, UniProt P43140); assay: In vitro binding affinity against Alpha-1A adrenergic receptor in isolated prostate tissue of rat; type: tissue-based, Prostate gland
T4 sequence (P43140 whole entry): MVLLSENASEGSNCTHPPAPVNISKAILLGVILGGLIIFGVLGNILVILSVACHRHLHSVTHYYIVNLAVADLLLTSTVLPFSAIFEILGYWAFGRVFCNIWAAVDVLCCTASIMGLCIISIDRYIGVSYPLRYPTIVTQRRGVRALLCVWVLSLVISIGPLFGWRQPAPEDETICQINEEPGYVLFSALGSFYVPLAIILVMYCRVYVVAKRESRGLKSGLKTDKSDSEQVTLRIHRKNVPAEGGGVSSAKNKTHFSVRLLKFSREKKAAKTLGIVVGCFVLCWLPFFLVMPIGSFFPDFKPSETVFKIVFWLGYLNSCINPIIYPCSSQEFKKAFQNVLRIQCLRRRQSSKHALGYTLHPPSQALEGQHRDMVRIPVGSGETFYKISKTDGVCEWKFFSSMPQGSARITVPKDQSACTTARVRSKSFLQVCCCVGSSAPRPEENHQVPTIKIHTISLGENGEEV

Compound: COC(=O)C1=C(C)NC(=O)N(C(=O)NCCCN2CCC(C(=O)OC)(c3ccccc3)CC2)C1c1ccc(F)cc1F (centres undefined)
- Ki [1]: 88 nM
- Ki [2]: 0.2 nM
- Ki [3]: 180 nM

Compound: COC(=O)C1=C(C)NC(=O)N(C(=O)NCCCN2CCC(C(=O)OC)(c3ccccc3)CC2)C1c1ccc(Cl)cc1 (centres undefined)
- Ki [1]: 48 nM
- Ki [2]: 4.5 nM
- Ki [3]: 170 nM

Compound: CCC1=C(C(=O)OC)C(c2ccc([N+](=O)[O-])cc2)N(C(=O)NCCCN2CCC(C(=O)OC)(c3ccccc3)CC2)C(=O)N1 (centres undefined)
- Ki [1]: 37 nM
- Ki [2]: 0.8 nM
- Ki [3]: 87 nM

Compound: CCC1=C(C(N)=O)C(c2ccc([N+](=O)[O-])cc2)N(C(=O)NCCCN2CCC(C(=O)OC)(c3ccccc3)CC2)C(=O)N1 (centres undefined)
- Kb (Rattus norvegicus): 2 nM
- Kb (Homo sapiens): 0.04 nM
- Kb (Canis familiaris): 0.85 nM
- Ki [4]: 0.58 nM

Compound: COC(=O)C1=C(C)NC(=O)N(C(=O)NCCCN2CCC(C(=O)OC)(c3ccccc3)CC2)C1c1ccc(F)cc1 (centres undefined)
- Ki [1]: 78 nM
- Ki [2]: 1.2 nM
- Ki [3]: 180 nM

Compound: COC(=O)C1=C(C)NC(=O)N(C(=O)NCCCN2CCC(C(=O)OC)(c3ccccc3)CC2)C1c1cccc(F)c1 (centres undefined)
- Ki [1]: 67 nM
- Ki [2]: 1.5 nM
- Ki [3]: 150 nM

Compound: COC(=O)C1=C(C)NC(=O)N(C(=O)NCCCN2CCC(C(=O)OC)(c3ccccc3)CC2)C1c1ccc(C)cc1 (centres undefined)
- Ki [1]: 77 nM
- Ki [2]: 8 nM
- Ki [3]: 220 nM

Compound: COC(=O)C1=C(C)NC(=O)N(C(=O)NCCCN2CCC(C(=O)OC)(c3ccccc3)CC2)C1c1ccc([N+](=O)[O-])cc1 (centres undefined)
- Ki [1]: 81 nM and 28 nM and 19 nM
- Ki [2]: 0.4 nM and 0.5 nM and 2.1 nM
- Ki [3]: 180 nM and 100 nM and 80 nM

Compound: CCC1=C(C(N)=O)C(c2ccc(F)cc2F)N(C(=O)NCCCN2CCC(C(=O)OC)(c3ccccc3)CC2)C(=O)N1 (centres undefined)
- Ki [1]: 340 nM
- Ki [3]: 440 nM

Compound: COC(=O)C1=C(C)NC(=O)N(C(=O)NCCCN2CCC(c3ccccc3)(c3ccccc3)CC2)C1c1ccc([N+](=O)[O-])cc1 (centres undefined)
- Ki [1]: 27 nM
- Ki [2]: 5 nM
- Ki [3]: 120 nM

Compound: COC(=O)C1(c2ccccc2)CCN(CCCNC(=O)N2C(=O)NC(C)=C(C(N)=O)C2c2ccc([N+](=O)[O-])cc2)CC1 (centres undefined)
- Ki [1]: 100 nM
- Ki [2]: 0.7 nM
- Ki [3]: 140 nM

Compound: COC(=O)C1=C(C)NC(=O)N(C(=O)NCCCN2CCC(C(=O)OC)(c3ccccc3)CC2)C1c1cccc(Cl)c1 (centres undefined)
- Ki [1]: 50 nM
- Ki [2]: 1.1 nM
- Ki [3]: 180 nM

Compound: CCC1=C(C(=O)NC)C(c2ccc([N+](=O)[O-])cc2)N(C(=O)NCCCN2CCC(C(=O)OC)(c3ccccc3)CC2)C(=O)N1 (centres undefined)
- Ki [1]: 139 nM
- Ki [2]: 1.2 nM
- Ki [3]: 398 nM

Compound: COC(=O)C1=C(C)NC(=O)N(C(=O)NCCCN2CCC(C(=O)OC)(c3ccccc3)CC2)C1c1ccc2nonc2c1 (centres undefined)
- Ki [1]: 27 nM
- Ki [2]: 0.1 nM
- Ki [3]: 93 nM

Compound: COC(=O)C1(c2ccccc2)CCN(CCCNC(=O)N2C(=O)NC(C)=C(C(=O)O)C2c2ccc([N+](=O)[O-])cc2)CC1 (centres undefined)
- Ki [1]: 1600 nM
- Ki [2]: 10 nM
- Ki [3]: 2600 nM

Compound: CCOC(=O)C1=C(C)NC(=O)N(C(=O)NCCCN2CCC(C(=O)OC)(c3ccccc3)CC2)C1c1ccc([N+](=O)[O-])cc1 (centres undefined)
- Ki [1]: 15 nM
- Ki [2]: 0.3 nM
- Ki [3]: 91 nM

Compound: COC(=O)C1=C(C)NC(=O)N(C(=O)NCCCN2CCC(C(=O)OC)(c3ccccc3)CC2)C1c1cccc(C)c1 (centres undefined)
- Ki [1]: 110 nM
- Ki [2]: 1.8 nM
- Ki [3]: 320 nM

Compound: CNC(=O)C1=C(C)NC(=O)N(C(=O)NCCCN2CCC(C(=O)OC)(c3ccccc3)CC2)C1c1ccc([N+](=O)[O-])cc1 (centres undefined)
- Ki [1]: 100 nM
- Ki [2]: 2.1 nM
- Ki [3]: 270 nM

Reference: ChEMBL document CHEMBL1132476, “Design and synthesis of novel alpha(1)(a) adrenoceptor-selective antagonists. 1. Structure-activity relationship in dihydropyrimidinones” (J Med Chem, 1999)
